OX1R antag-1 – OX1R (HCRTR1) antagonists, primary screen, fluorescence, CHO/OX1R cells, Fluo-8 calcium, orexin A; Orexin/Hypocretin receptor type 1 (Homo sapiens), O43613; Fluo-8 calcium fluorescence; inhibition, % at 5 µM; 0.43% of 330,000 active; AID 434989, 2010;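 active = inhibition above its plate's threshold, mean inhibition of all tested compounds on the plate plus 3 SD, cut at about 37% in these data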
TAAR1 antagonist – human TAAR1 antagonists, primary screen, Fluo-8 calcium fluorescence, CHO RD-HGA16 cells. Trace amine-associated receptor 1 (Homo sapiens), Q96RJ0. antagonist. inhibition, % at 3 µM. 1.5% of 360,000 active;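 active = inhibition above a per-plate cutoff, the mean inhibition of test compounds on that plate plus 3 SD, cut at about 49% in these data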
Target sequence (Q96RJ0 whole entry, looked up): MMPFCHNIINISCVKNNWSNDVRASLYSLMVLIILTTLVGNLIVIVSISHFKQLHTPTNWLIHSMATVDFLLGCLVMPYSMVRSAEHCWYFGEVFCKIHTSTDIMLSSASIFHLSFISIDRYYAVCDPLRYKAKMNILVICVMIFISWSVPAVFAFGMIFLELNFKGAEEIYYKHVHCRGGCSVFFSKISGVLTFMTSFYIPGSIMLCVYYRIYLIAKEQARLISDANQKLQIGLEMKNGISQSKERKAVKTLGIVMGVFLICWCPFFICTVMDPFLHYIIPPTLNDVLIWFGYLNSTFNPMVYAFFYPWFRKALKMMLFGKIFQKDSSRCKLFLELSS
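Test system: RD-HGA16 CHO cells with stable hTAAR1 and Gα16 / Probe or stimulus: EC80 β-phenethylamine stimulus / Times: seeding 17-24 h prior, 75-min 37 °C, 30-min RT dye loading / Detection: Fluo-8 calcium-sensitive fluorescence / Read-out basis: % inhibition scaled between DMSO and EC80 PEA controls / Repeats: singlicate, one well per test compound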
CHO parental Ca – ATP-evoked calcium signal inhibitors, parental CHO, primary screen, counter-screen for OX1R antagonist project, cell-based, fluorescence, Fluo-8 calcium dye; parental CHO-K1, ATP-induced calcium, Fluo-8 fluorescence; inhibition, % at 5.6 µM; 0.63% of 330,000 active;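 active = inhibition above that plate's mean sample inhibition plus 3 SD, cut at about 26% in these data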
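Assay system: untransfected parental CHO cell line. Also added: ATP agonist challenge. Dosing: one dose, 5.6 µM nominal. Measured by: Fluo-8 fluorescence. Read-out: % inhibition. Benchmarks: ATP wells versus no-ATP DMSO wells. Repeats: no replicates.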
GPR7 antagonist – GPR7 receptor antagonists, primary screen, cell-based, fluorescence, single concentration | GPR7-expressing cells, fluorescence antagonist assay | 1.1% of 290,000 active | Neuropeptides B/W receptor type 1 (Homo sapiens), P48145 | inhibition, % at 4.4 µM; in the data active = inhibition above about 16%, passing the limit was not always enough;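 also: cells stimulated with the agonist NPW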
TAAR1 agonist – human TAAR1 agonists, primary screen, Fluo-8 calcium fluorescence, CHO RD-HGA16 cells | 0.99% of 360,000 active | vehicle wells 0%, saturating PEA agonist 100% | Trace amine-associated receptor 1 (Homo sapiens), Q96RJ0 | activation, % at 3 µM | AID 624467, 2012;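 active = activation above the mean activation of all test compounds in the run plus 3 SD, cut at about 38% in these data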
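Signal – calcium-sensitive Fluo-8 signal, excitation 470-495, emission 515-575 nm · System – RD-HGA16 (CHO) cells co-expressing Gα16 and hTAAR1 · Incubation – 17-24 h seeding, 75 min 37 °C dye, 30 min RT · Compound dosing – 3 µM single concentration · Repeats – no replicates (n 1)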
OX1R antag-2 – antagonists of human orexin 1 receptor (OX1R); Orexin/Hypocretin receptor type 1 (Homo sapiens), O43613; OX1R-expressing cells, FRET antagonist read-out; inhibition, % at 6.6 µM; 1.8% of 330,000 active; AID 485270, 2010; in the data active = inhibition mostly above about 38%, no sharp cut-off; inactive = mostly below about 40%
TAAR1 ag conf – human TAAR1 agonists, retest of hits, confirmation, Fluo-8 calcium fluorescence, CHO RD-HGA16 cells | shares compounds with TAAR1 agonist | scaled: DMSO 0%, maximal phenethylamine 100% | activation, % at 3 µM | 82% of 2,400 active | AID 651783, 2012;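 active = activation above a cutoff set at the run's mean compound activation plus 3 SD, cut at about 39% in these data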
Ga16 ag counter – nonselective calcium mobilization agonists, CHO-Ga16 cells, counter-screen for hTAAR1 agonist project, cell-based, fluorescence, CHO-Ga16 parental line | shares compounds with TAAR1 agonist | Fluo-8 calcium fluorescence; normalized to maximal ATP response, DMSO zero | activation, % at 3 µM | 50% of 2,400 active | AID 651787, 2012;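 active = activation above the run cutoff, the mean activation over all tested wells plus 3 SD, cut at about 12% in these data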
TAAR1 desensitize – TAAR1 desensitization by agonist hits, confirmation, counter-screen for TAAR1 agonist project, cell-based, fluorescence, tachyphylaxis; CHO RD-HGA16 hTAAR1, Fluo-8 calcium, beta-PEA response inhibition; 46% of 2,400 active; inhibition, % at 3 µM; shares compounds with TAAR1 agonist; AID 651951, 2012;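 active = inhibition above the run cutoff, the mean inhibition of all test compounds plus 3 SD, cut at about 49% in these data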;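 also: beta-PEA stimulus applied at its EC80; loss of beta-PEA calcium signal after compound pretreatment read as receptor desensitization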
Ga16 nonsel ant – inhibition of ATP-evoked calcium response in CHO-Ga16 cells, counter-screen for TAAR1 agonist project, cell-based, fluorescence. shares compounds with TAAR1 agonist. 39% of 2,400 active. AID 651952, 2012. CHO-Ga16 ATP-induced calcium, Fluo-8 fluorescence. inhibition, % at 3 µM;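 active = inhibition above the plate's mean compound inhibition plus 3 SD, computed per plate, cut at about 22% in these data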
Hits are given with their value; 0 = inactive; - = not tested or not shown. Rows were chosen to be rich in hits. Some 4.6% of all compounds tested hit in one or more screens of this group.

SMILES	OX1R antag-1	TAAR1 antagonist	CHO parental Ca	GPR7 antagonist	TAAR1 agonist	OX1R antag-2	TAAR1 ag conf	Ga16 ag counter	TAAR1 desensitize	Ga16 nonsel ant
CC(=O)Oc1ccc(Cn2c(C)c(C(=O)NCc3ccccc3C(F)(F)F)sc2=O)cc1	-	0	-	-	0	-	-	-	-	-
CC(C)(C)OC(=O)C(Oc1ccccc1[N+](=O)[O-])C(=O)OC(C)(C)C	-	0	-	-	0	-	-	-	-	-
CCOC(=O)C(NC(=O)CC)(N1CCc2ccccc2C1)C(F)(F)F (stereo not drawn)	0	95.6	0	0	92.6	0	111.0	0	97.9	0
COC(=O)[C@H](Cc1ccccc1)N1C[C@@H](N2CCC[C@H]2C)CS1(=O)=O	-	0	-	-	0	-	-	-	-	-
CCOC(=O)C1=NN(C(=O)c2ccc(OC)cc2)C(O)(c2ccc(Cl)cc2)C1 (stereo not drawn)	0	0	0	0	65	0	80	64	0	30
Cc1ccc(S(=O)(=O)NC(=O)NC2=NC(C)(C)N(c3ccc(Cl)c(Cl)c3)C(N)=N2)cc1	-	0	-	-	0	-	-	-	-	-
COc1ccc(CCNCC(O)COc2ccc(OC)cc2C(C)(C)C)cc1 (stereo not drawn)	0	0	0	0	66	0	96	14	70	0
COc1ccc(C2=Nc3ccccc3N(C(=O)c3ccncc3)C2C(=O)NC(C)C)cc1 (stereo not drawn)	-	0	-	-	0	-	-	-	-	-
O=C(C1CCCC1)N1CCN(S(=O)(=O)c2cccc(Cl)c2Cl)CC1	0	0	0	0	0	0	-	-	-	-
Cc1cc(C)c(C#N)c(SCc2nnc(-c3ccccc3[N+](=O)[O-])o2)n1	0	0	0	0	0	0	-	-	-	-
COc1cccc(-c2noc(CCC(=O)NCCc3ccccc3)n2)c1	0	0	0	0	47.2	0	66.6	0	0	0
CCSc1nnc(NC(=O)C2CSC3(C)CCC(=O)N23)s1 (stereo not drawn)	0	0	0	-	0	0	-	-	-	-
COc1ccc(/C(C)=N/NC(=O)c2nnn(-c3nonc3N)c2-c2cccs2)cc1	0	0	0	0	46	0	81	55	0	0
O=C1C=C(OCCF)CC(c2ccc(Br)cc2)O1 (stereo not drawn)	-	0	-	-	0	-	-	-	-	-
CCOC(=O)C(NC(C)=O)(N1CCc2ccccc2C1)C(F)(F)F (stereo not drawn)	0	93	0	0	103	0	108	0	98	0
CC(C)C[C@H]1CN=C(Nc2ccccc2)N1CCC1CCCCC1	0	0	0	0	44.5	0	54.7	22.4	0	0
Nc1cc(=O)[nH]c(SCC(=O)N2CCc3ccccc3C2)n1	0	75	0	0	80	0	89	0	0	0
Cc1ccc(C)c(N2CCN(C(=O)c3cc4c(C)nc5ccccc5c4o3)CC2)c1	0	0	0	0	0	0	-	-	-	-

Screening results as filed in PubChem.
